Rows were chosen to be rich in hits. Some 3.7% of all compounds tested hit in one or more screens of this group.
OX1R antag-1 = antagonists of human orexin 1 receptor (OX1R); OX1R-expressing cells, FRET antagonist read-out; AID 485270; hit rate 1.8% among 330,000; O43613; inhibition, % at 6.6 µM; in the data active means inhibition mostly above about 38%, no sharp cut-off; inactive means mostly below about 40%;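 further: 0% = agonist challenge alone and 100% = reference antagonist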
Target sequence (O43613 whole entry, looked up): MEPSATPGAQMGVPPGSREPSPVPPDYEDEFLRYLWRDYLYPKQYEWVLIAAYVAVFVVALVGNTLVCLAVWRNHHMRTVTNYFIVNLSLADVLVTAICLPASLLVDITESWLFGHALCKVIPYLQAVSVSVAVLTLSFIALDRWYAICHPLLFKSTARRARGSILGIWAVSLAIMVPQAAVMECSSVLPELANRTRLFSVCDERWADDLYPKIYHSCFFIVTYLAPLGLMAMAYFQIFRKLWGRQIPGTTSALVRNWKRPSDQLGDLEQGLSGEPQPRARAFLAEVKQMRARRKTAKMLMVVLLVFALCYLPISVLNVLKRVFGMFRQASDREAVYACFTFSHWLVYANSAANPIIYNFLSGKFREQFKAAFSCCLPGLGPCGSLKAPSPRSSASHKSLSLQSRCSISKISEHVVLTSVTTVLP
OX1R antag-2 = blocks the human orexin 1 receptor; O43613; CHO/OX1R cells, Fluo-8 calcium fluorescence, orexin A; inhibition, % at 5 µM; hit rate 0.43% among 330,000;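 active means inhibition above its plate's threshold, mean inhibition of all tested compounds on the plate plus 3 SD, cut at about 37% in these data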;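 further: 0% = orexin A challenge wells and 100% = SB-334867-A antagonist wells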
EP2 mod = EP2 receptor (human) modulation. induction, % at 25 µM. EP2-expressing cells, cAMP HTRF FRET, PGE2 co-stimulation. AID 940. P43116. hit rate 0.83% among 260,000;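 active means compounds whose cAMP rise, as percent of the full-agonist control response, exceeds 60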;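 further: rat C6 glioma line stably carrying human EP2 under a CMV promoter; the protocol text gives 20 µM as final concentration; 100% = response of wells given 1 µM PGE2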
CHO parental Ca = counter-screen: ATP calcium response change in parental CHO cells; parental CHO-K1, ATP-induced calcium, Fluo-8 fluorescence; inhibition, % at 5.6 µM; hit rate 0.63% among 330,000; AID 463079;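 active means inhibition above that plate's mean sample inhibition plus 3 SD, cut at about 26% in these data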;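 further: 0% = ATP-challenged DMSO wells and 100% = DMSO wells without ATP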
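Material: Parental CHO cells | Reagent: ATP | Compound dosing: Single nominal dose of 5.6 µM per compound | Detection: Intracellular calcium via Fluo-8 no-wash fluorescent dye | Read-out: % inhibition of ATP-induced calcium mobilization | Benchmarks: Low control ATP plus DMSO, high control DMSO only | Replicates: Singlicate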
GPR7 antagonist = blocks human GPR7 receptor signaling; P48145; GPR7-expressing cells, fluorescence antagonist assay; inhibition, % at 4.4 µM; hit rate 1.1% among 290,000; AID 1861; in the data active means inhibition above about 16%, passing the limit was not always enough;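 further: cells stimulated with the agonist NPW; 0% = agonist with vehicle and 100% = vehicle without agonist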
EP2 antag = inhibitors of human EP2 prostaglandin E2 receptor. P43116. C6 glioma cells expressing human EP2, cAMP TR-FRET; cells stimulated with saturating PGE2. inhibition, % at 25 µM. hit rate 0.52% among 260,000;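 active means percent inhibition above 40 after rounding to a whole number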;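 further: rat C6 glioma host cells with rolipram phosphodiesterase inhibitor present; the protocol text gives 20 µM as final concentration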
An asterisk follows results filed as active; / = no result shown.

SMILES	OX1R antag-1	OX1R antag-2	EP2 mod	CHO parental Ca	GPR7 antagonist	EP2 antag
CCOC(OCC)c1cn(Cc2ccc(C(=O)c3ccccc3)cc2)nn1	33	4	/	44*	10	/
Cc1ccc(C(=O)C[n+]2cccc3cc(C)ccc32)cc1	85	-26	8	-16	-18	9
O=c1oc2cc(O)ccc2cc1-c1nc2c(s1)CCc1ccccc1-2	17	50*	-52	50*	-4	10
CCCn1c(SCC(=O)Nc2ccc(F)c(Cl)c2)nc(O)cc1=O	4	13	/	30*	/	/
COc1ccccc1-c1cc(SC)c(C#N)c(=O)o1	51*	-7	-68	5	-11	13
O=C(NC(c1cccnc1)C(F)(F)F)c1cc(COc2ccc3c(c2)CCCC3)on1 (centres undefined)	10	19	/	42*	9	/
Cc1ccc(C(O)c2cccnc2)o1 (centres undefined)	6	-3	29	-2	7	14
COc1ccc(NC(=O)CSc2nc(-c3ccc(OC)cc3)cc(C(F)(F)F)n2)cc1	/	/	-11	/	/	11
O=C1NCCN1Cc1ccccc1F	-1	5	5	4	-10	5
CC(=O)Nc1ccc(OCC[n+]2cccc(C(N)=O)c2)cc1	36	-5	9	7	-15	6
N#Cc1cc2cc3c(cc2nc1SCC(=O)NCCc1ccccc1)OCCO3	/	/	73*	/	/	38
CC1CN(C(=O)CCC(=O)N2CCN(c3ccccn3)CC2)c2ccccc2O1 (centres undefined)	1	-25	/	-12	-3	/
Cc1cccc(NC(=O)c2nc[nH]c2C(=O)NCCN(CCNC(=O)c2[nH]cnc2C(=O)Nc2cccc(C)c2)CCNC(=O)c2[nH]cnc2C(=O)Nc2cccc(C)c2)c1	2	9	/	-13	/	/
CCOc1ccc(NC(=O)CNC(=O)c2ccco2)cc1	5	-3	/	12	-14	/
CC(C)OC(=O)CSc1nnc(C2CCCCC2)n1N	0	-23	-28	-14	15	6
CCN(Cc1ccccc1)C(=O)COC(=O)c1cnc(C)cn1	4	-11	19	4	-13	7
Cc1cccc(Cn2c(Sc3nccc(C)n3)nc3c2c(=O)[nH]c(=O)n3C)c1	/	/	-26	/	/	2
COC(=O)c1ccc(NC(=O)Nc2ccc(F)c(Cl)c2)cc1	59*	19	-40	41*	16	6
Cc1cccn2c(=O)nc(SCC(=O)Nc3cccc4ccccc34)nc12	25	-27	/	-18	/	/
COCCCNC(=O)C1CCN(S(=O)(=O)c2c(C)cc(C)cc2C)CC1	/	/	-27	/	/	10
O=C(O)c1ccc(NCc2cccnc2)c([N+](=O)[O-])c1	55*	-4	/	2	-12	/
CC1(C)CC(=O)C=C(Nc2ccc(Cl)cc2)C1	-3	-23	/	-10	3	/
COc1cccc(Nc2nn3c(=O)c4ccccc4nc3s2)c1	39*	14	/	-14	/	/
CC(=O)Nc1ccc(S(=O)(=O)Nc2nc3ccccc3nc2-n2ccc(=NC(=O)c3ccccc3)cc2)cc1	16	-3	-15	-2	2	6
Cc1ccc(C(=O)O)cc1-n1c(C)cc(C=O)c1C	23	4	29	-6	-23	14
SMILES	OX1R antag-1	OX1R antag-2	EP2 mod	CHO parental Ca	GPR7 antagonist	EP2 antag
CCCCN(CC)S(=O)(=O)c1ccc(C(=O)N(CCCN(C)C)c2nc3cc(C)cc(C)c3s2)cc1	7	-38	-46	5	23*	8
CCOC(=O)c1oc2ccc(S(=O)(=O)n3nc(-c4ccc(OC)cc4)cc3N)cc2c1C	30	-28	-12	2	-11	/
CC(C)OC(=O)NC(C)(C)COC(=O)Nc1cccc(Cl)c1	31	20	-77	35*	-2	6
Cc1ccc(C2=N/C(=C\c3cccnc3)C(=O)O2)cc1	0	-1	-36	7	-10	6
NC(=O)c1ccc(N2CCCC2)c(NC(=O)c2ncoc2-c2cccs2)c1	/	/	-52	/	/	13
COc1cc(OC)cc(-c2c(-c3ccc(F)cc3)c3cc(-c4ccc5c(c4)OCCO5)ccc3n2C)c1	7	-8	/	3	/	/
CCN(CC)CCn1nc2c3c(cccc3c1=O)-c1ccccc1-2	22	-5	-13	-3	-11	17
Nc1ccc(C(=O)OCC(=O)N2CCOCC2)cc1[N+](=O)[O-]	49*	6	4	3	7	12
COc1ccc(N=C2SCC(c3ccc(C)cc3)=NN2CCO)cc1	15	-6	-10	-5	17	3
COc1cccc(N=NC2C(=O)N(C(N)=S)N=C2C)c1 (centres undefined)	23	-11	/	-16	/	/
O=C(C1CCC(CNS(=O)(=O)c2cccc3nsnc23)CC1)N1CCN(c2ccccn2)CC1 (centres undefined)	50	-11	14	2	-7	7
CCN1/C(=C/c2ccc3ccccc3[n+]2CC)C=Cc2ccccc21	100*	27	-4	71*	53*	26
CC(Sc1nc(-c2ccccc2)cc(C(F)(F)F)n1)C(=O)N1CCCC1 (centres undefined)	7	-13	6	-11	-5	8
CCn1c(Cc2ccc(OC)cc2)nnc1SCC(=O)N1CCN(c2ccccc2)CC1	47*	-31	-4	-16	-8	/
CCN(CC(=O)Nc1ccc(Br)c(C)c1)CC(=O)NC(C)C	23	-27	0	-16	-10	8
Cc1c(C(=O)Nc2ccc(Nc3ccccc3)cc2)cccc1[N+](=O)[O-]	-1	2	/	12	16	/
COc1ccccc1C(=O)NC(=O)COC(=O)c1ccc([N+](=O)[O-])cc1	50*	-16	/	-18	/	/
COc1cc(C(=O)Oc2cccc(Nc3ncnc4ccccc34)c2)cc(OC)c1OC	56*	64*	-14	43*	-11	4
COc1ccc(CCN(C)C(=O)c2cc(-c3ccccc3)nc3ccc(C)cc23)cc1OC	70*	-11	/	-22	-2	/
CCCOc1ccc(OC(=O)c2ccc(Br)o2)cc1	32	67*	11	56*	2	5
O=C(NNC(=O)c1csc(-c2cnccc2C(F)(F)F)n1)c1ccc(C(F)(F)F)cc1	17	-26	-13	-14	-12	5
COc1ccc(CNC(=O)CN(C(=O)c2csnn2)c2cccc(F)c2)cc1	6	-19	/	-4	-14	/
O=S(=O)(/C(=C/c1ccc(C(F)(F)F)cc1)c1nc2ccccc2[nH]1)c1ccccc1	13	-3	-54	6	26*	28
O=C(Nc1cccc(Cl)c1)C1CCN(C(=O)c2cccs2)CC1	11	-5	-35	5	-8	8
COc1ccc(OC)c(S(=O)(=O)Nc2ccccc2C)c1	-6	3	13	-1	-16	7

Source: PubChem
